The values that follow come from ChEMBL document CHEMBL3758165, “In vitro interactions between anidulafungin and nonsteroidal anti-inflammatory drugs on biofilms of Candida spp” (2016).

Common to all, as to type: functional
The subject of test [1] is Candida albicans. Briefly: Antibiofilm activity against Candida albicans ATCC 90028 at 0.1 uM to 100 mM after 48 hrs by XTT reduction assay relative to control. Also on record: scale not given: the % may be the effect or the level left. The gist of the method:
(§1)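 Biofilms grown on sterilized PVC disks: 1·10^6 cfu/ml Candida cells adhered for 1.5 h at 37 °C with shaking, washed with PBS, then matured 48 h at 37 °C in RPMI 1640 (MOPS, pH 7). Preformed biofilms were washed and exposed to drug, alone or in two-dimensional checkerboard combination, in RPMI 1640 for 24 h at 37 °C on a rocker.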

In test [2] the test system is Meyerozyma guilliermondii. Briefly: Antibiofilm activity against Candida guilliermondii ATCC 6260 at 0.1 uM to 100 mM after 48 hrs by XTT reduction assay relative to control. Also on record: scale not given: the % may be the effect or the level left. The gist of the method:
as §1
Background: Tetrazolium assays rely on reduction of a dye to a coloured formazan, in cell work by metabolically active cells.

Test [3] relates to Nakaseomyces glabratus. Kind of test: Antibiofilm activity against Candida glabrata 18a10 assessed as fractional inhibitory concentration by two dimensional checkerboard dilution method in presence of ibuprofen. The procedure, abridged:
(§2)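 Preformed 48 h disk biofilms (RPMI 1640, MOPS pH 7, 37 °C), PBS-washed, exposed 24 h at 37 °C on rocker to two-dimensional checkerboard of anidulafungin plus NSAID in RPMI; NSAID final 0.1 µM to 100 mM. XTT reduction at 490 nm; SMIC = combination giving 50% metabolic reduction versus drug-free control; FIC index calculated; triplicate on different days.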

Test [4] relates to Meyerozyma guilliermondii. Briefly: Antibiofilm activity against Candida guilliermondii ATCC 6260 by two dimensional checkerboard dilution method in presence of diclofenac. The gist of the method: as §2
In test [5] the test system is Candida albicans. Kind of test: Antibiofilm activity against Candida albicans ATCC 10231 after 48 hrs by XTT reduction assay relative to control. On the set-up: scale not given: the % may be the effect or the level left. The procedure, abridged: (§3)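 Biofilms grown on autoclaved PVC disks: 1·10^6 cfu ml-1 cells, adhesion 1.5 h at 37 °C shaking 100 rpm, PBS wash, then 48 h at 37 °C in RPMI 1640 (MOPS, pH 7). Metabolic activity read by XTT–menadione reduction, 2 h at 37 °C, supernatant formazan at 490 nm, relative to drug-free control; triplicate on different days.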

The subject of test [6] is Candida albicans. Kind of test: Antibiofilm activity against Candida albicans ATCC 10231 by two dimensional checkerboard dilution method in presence of diclofenac. The procedure, abridged: as §2
The subject of test [7] is Nakaseomyces glabratus. Briefly: Antibiofilm activity against Candida glabrata 18a10 assessed as fractional inhibitory concentration by two dimensional checkerboard dilution method in presence of diclofenac. The procedure, abridged: as §2
For test [8], the system named is Candida albicans. Briefly: Antibiofilm activity against Candida albicans ATCC 10231 assessed as fractional inhibitory concentration by two dimensional checkerboard dilution method in presence of aspirin. The procedure, abridged: as §2
Test [9] has as its system Meyerozyma guilliermondii. Briefly: Antibiofilm activity against Candida guilliermondii a410 assessed as fractional inhibitory concentration by two dimensional checkerboard dilution method in presence of aspirin. The procedure, abridged:
(§4)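 Biofilms were grown on PVC disks from 2 ml of a 1·10^6 cfu/ml cell suspension. Adhesion ran 1.5 h at 37 °C with shaking at 100 rpm. Disks were PBS-washed, then matured 48 h at 37 °C in RPMI 1640 (MOPS, pH 7). Biofilms were washed again and given 24 h at 37 °C of anidulafungin/NSAID checkerboard combinations (NSAID final 0.1 µM–100 mM). Read-out was XTT-menadione (2 h, 37 °C, 490 nm). SMIC was defined as 50% reduction versus drug-free control, from which FICI was calculated. Triplicates were run on different days.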

Test [10] relates to Meyerozyma guilliermondii. Briefly: Antibiofilm activity against Candida guilliermondii ATCC 6260 assessed as fractional inhibitory concentration by two dimensional checkerboard dilution method in presence of diclofenac. The procedure, abridged: as §2
In test [11] the test system is Meyerozyma guilliermondii. Briefly: Antibiofilm activity against Candida guilliermondii a83 assessed as fractional inhibitory concentration by two dimensional checkerboard dilution method in presence of ibuprofen. The procedure, abridged: as §4
Test [12] concerns Meyerozyma guilliermondii. Kind of test: Antibiofilm activity against Candida guilliermondii a410 by two dimensional checkerboard dilution method in presence of ibuprofen. The procedure, abridged: as §4
Test [13] concerns Meyerozyma guilliermondii. Kind of test: Antibiofilm activity against Candida guilliermondii ATCC 6260 after 48 hrs by XTT reduction assay relative to control. On the set-up: scale not given: the % may be the effect or the level left. The procedure, abridged: as §3
Test [14] deals with Candida albicans. Kind of test: Antibiofilm activity against Candida albicans ATCC 90028 after 48 hrs by XTT reduction assay relative to control. On the set-up: scale not given: the % may be the effect or the level left. The gist of the method: as §3
In test [15] the test system is Nakaseomyces glabratus. Briefly: Antibiofilm activity against Candida glabrata ATCC 15126 by two dimensional checkerboard dilution method in presence of diclofenac. The gist of the method: as §2
Test [16] deals with Meyerozyma guilliermondii. Kind of test: Antibiofilm activity against Candida guilliermondii a410 assessed as fractional inhibitory concentration by two dimensional checkerboard dilution method in presence of diclofenac. The gist of the method:
as §4

Test [17] deals with Nakaseomyces glabratus. Briefly: Antibiofilm activity against Candida glabrata 18a10 by two dimensional checkerboard dilution method in presence of diclofenac. The gist of the method:
as §2

Test [18] deals with Candida albicans. Kind of test: Antibiofilm activity against Candida albicans ATCC 10231 by two dimensional checkerboard dilution method in presence of aspirin. The gist of the method:
as §2

Test [19] has as its system Candida albicans. Kind of test: Antibiofilm activity against Candida albicans ATCC 90028 assessed as fractional inhibitory concentration by two dimensional checkerboard dilution method in presence of ibuprofen. The gist of the method: as §2
Test [20] has as its system Nakaseomyces glabratus. Kind of test: Antibiofilm activity against Candida glabrata ATCC 15126 assessed as fractional inhibitory concentration by two dimensional checkerboard dilution method in presence of aspirin. The procedure, abridged: as §2
The subject of test [21] is Nakaseomyces glabratus. Briefly: Antibiofilm activity against Candida glabrata ATCC 15126 after 48 hrs by XTT reduction assay relative to control. Also on record: scale not given: the % may be the effect or the level left. The procedure, abridged: as §3
The subject of test [22] is Candida albicans. Briefly: Antibiofilm activity against Candida albicans ATCC 10231 assessed as fractional inhibitory concentration by two dimensional checkerboard dilution method in presence of ibuprofen. The gist of the method:
as §2

Test [23] deals with Candida albicans. Briefly: Antibiofilm activity against Candida albicans 17a18 assessed as fractional inhibitory concentration by two dimensional checkerboard dilution method in presence of ibuprofen. The procedure, abridged:
as §2

The subject of test [24] is Candida albicans. Briefly: Antibiofilm activity against Candida albicans ATCC 90028 by two dimensional checkerboard dilution method in presence of diclofenac. The procedure, abridged: as §2
The subject of test [25] is Candida albicans. Kind of test: Antibiofilm activity against Candida albicans ATCC 90028 by two dimensional checkerboard dilution method in presence of ibuprofen. The gist of the method:
as §2

In test [26] the test system is Nakaseomyces glabratus. Kind of test: Antibiofilm activity against Candida glabrata ATCC 15126 assessed as fractional inhibitory concentration by two dimensional checkerboard dilution method in presence of diclofenac. The gist of the method: as §2
The test system of test [27] is Candida albicans. Briefly: Antibiofilm activity against Candida albicans 17a18 by two dimensional checkerboard dilution method in presence of aspirin. The procedure, abridged:
as §2

Test [28] relates to Candida albicans. Kind of test: Antibiofilm activity against Candida albicans ATCC 24433 assessed as fractional inhibitory concentration by two dimensional checkerboard dilution method in presence of aspirin. The gist of the method: as §2
For test [29], the system named is Candida albicans. Kind of test: Antibiofilm activity against Candida albicans ATCC 24433 by two dimensional checkerboard dilution method in presence of ibuprofen. The gist of the method: as §2
For test [30], the system named is Meyerozyma guilliermondii. Briefly: Antibiofilm activity against Candida guilliermondii a83 by two dimensional checkerboard dilution method in presence of aspirin. The procedure, abridged: as §4
For test [31], the system named is Candida albicans. Kind of test: Antibiofilm activity against Candida albicans ATCC 24433 by two dimensional checkerboard dilution method in presence of diclofenac. The gist of the method: as §2
Test [32] concerns Candida albicans. Briefly: Antibiofilm activity against Candida albicans ATCC 90028 assessed as fractional inhibitory concentration by two dimensional checkerboard dilution method in presence of aspirin. The gist of the method: as §2
Test [33] concerns Meyerozyma guilliermondii. Briefly: Antibiofilm activity against Candida guilliermondii a83 by two dimensional checkerboard dilution method in presence of ibuprofen. The gist of the method: as §4
Test [34] deals with Meyerozyma guilliermondii. Kind of test: Antibiofilm activity against Candida guilliermondii a410 at 0.2 mM after 24 hrs by XTT reduction assay relative to control. Also on record: scale not given: the % may be the effect or the level left. The procedure, abridged:
as §1

For test [35], the system named is Candida albicans. Briefly: Antibiofilm activity against Candida albicans ATCC 10231 at 1 mM after 24 hrs by XTT reduction assay relative to control. On the set-up: scale not given: the % may be the effect or the level left. The gist of the method: as §1

In the case of `O=C([O-])Cc1ccccc1Nc1c(Cl)cccc1Cl.[Na+]` [DICLOFENAC SODIUM], the Activity is given as 51.15% in the test with Candida albicans [1] and 60.98% in test [2].

Turning to `CCCCCOc1ccc(-c2ccc(-c3ccc(C(=O)N[C@@H]4C[C@@H](O)[C@@H](O)NC(=O)[C@@H]5[C@@H](O)[C@@H](C)CN5C(=O)[C@H]([C@@H](C)O)NC(=O)[C@H]([C@H](O)[C@@H](O)c5ccc(O)cc5)NC(=O)[C@@H]5C[C@@H](O)CN5C(=O)[C@H]([C@H](C)O)NC4=O)cc3)cc2)cc1`, the Ratio was 0.05 with Nakaseomyces glabratus [3]; 0.1 in the test on Nakaseomyces glabratus [7]; 0.05 in the test with Candida albicans [8]; 0.05 in test [9]; 0.05 in [10]; 0.05 in test [11]. Also, the Ratio in test [16] is reported as 0.05; in the test with Candida albicans [19], 0.2; with Nakaseomyces glabratus [20] it was 0.05; in the test with Candida albicans [22] it was 0.2; with Candida albicans [23] it was 0.2; in the test on Nakaseomyces glabratus [26] it was 0.1. Also, the Ratio with Candida albicans [28] and in the test on Candida albicans [32] was 0.05 each time. The MIC came to 0.1 µg/mL in [4]; 0.1 µg/mL with Candida albicans [6]; 0.4 µg/mL in [12]; 0.2 µg/mL with Nakaseomyces glabratus [15]; 0.2 µg/mL with Nakaseomyces glabratus [17]; 0.1 µg/mL with Candida albicans [18]. The MIC was 0.1 µg/mL with Candida albicans [24]; 0.4 µg/mL with Candida albicans [25]; 0.1 µg/mL in the test with Candida albicans [27]; 0.4 µg/mL in the test on Candida albicans [29]; 0.1 µg/mL in test [30]; 0.1 µg/mL in the test with Candida albicans [31]. Besides, the MIC in test [33] stood at 0.1 µg/mL. Also, the Activity was found to be 33.98% with Candida albicans [5], 51.21% in [13], 16.09% in the test on Candida albicans [14] and 27.41% in the test on Nakaseomyces glabratus [21].

Consider `CC(C)Cc1ccc(C(C)C(=O)O)cc1` (stereo not given) [IBUPROFEN], for which the Activity is listed as 53.24% in test [34] and 16.26% in the test with Candida albicans [35].
